For 22 compounds, SF results are on record in ChEMBL document CHEMBL1144360, “Phenazine 5,10-dioxide derivatives as hypoxic selective cytotoxins” (2005).

Values joined by “and” are separate entries in the source; they are usually repeats but may differ in a detail not shown here. Identical values can stand only once.

Holding throughout (format): functional, Cricetulus griseus
Assay [1] has as its system Cricetinae gen. sp. Briefly: In vitro survival fraction of V79 cells after 2 hours upon treatment with compound in air at 20 uM. Also noted: unit: %. The method, boiled down: (§1)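 Clonogenic assay on V79 suspension cultures gassed with air (aerobic) or nitrogen (hypoxia), exposed to compound for 2 h. Colony survival expressed as survival fraction relative to untreated control under the same gas condition. Assays run in duplicate with at least three repetitions; reported value is the mean of two separate experiments.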

The subject of assay [2] is Cricetinae gen. sp. Briefly: In vitro survival fraction of V79 cells after 2 hours upon treatment with compound under hypoxia at 20 uM. Also noted: unit: %. The method, boiled down:
as §1

Assay [3] has as its system Cricetinae gen. sp. Briefly: In vitro survival fraction of V79 cells after 2 hours upon treatment with compound under hypoxia at 10 uM. Details: unit: %. The method in brief: as §1
In assay [4] the test system is Cricetinae gen. sp. Briefly: In vitro survival fraction of V79 cells after 2 hours upon treatment with compound in air at 10 uM. Details: unit: %. The method, boiled down:
as §1

Assay [5] relates to Cricetinae gen. sp. Briefly: In vitro survival fraction of V79 cells after 2 hours upon treatment with compound in air at 5 uM. The method in brief: as §1
Assay [6] concerns Cricetinae gen. sp. The experiment in a line: In vitro survival fraction of V79 cells after 2 hours upon treatment with compound under hypoxia at 5 uM. The method, boiled down: as §1

`Cc1ccc2nc3cc(N)ccc3[n+]([O-])c2c1`: the SF is 100 and 98 with Cricetinae gen. sp. [1]; 100 in the assay on Cricetinae gen. sp. [2].
In the case of `Nc1ccc2nc3cc(Cl)ccc3nc2c1`, the values for the SF in the assay with Cricetinae gen. sp. [1] and with Cricetinae gen. sp. [2] were 0 and 100, respectively.
As for `Nc1ccc2nc3cc(Br)ccc3nc2c1`, the SF in the assay on Cricetinae gen. sp. [1] and in the assay with Cricetinae gen. sp. [2] was 0 each time.
As for `Nc1ccc2c(c1)[n+]([O-])c1ccc(Br)cc1[n+]2[O-]`, the SF in the assay with Cricetinae gen. sp. [1] was 12; in the assay on Cricetinae gen. sp. [3], 3; with Cricetinae gen. sp. [2], 0; in the assay with Cricetinae gen. sp. [4] it was 64.
Consider `[O-][n+]1c2ccc(Br)cc2[n+]([O-])c2ccc(O)cc21`, for which the SF was 80 with Cricetinae gen. sp. [1] and 0 with Cricetinae gen. sp. [2].
As for `Nc1ccc2c(c1)[n+]([O-])c1ccccc1[n+]2[O-]`, the SF with Cricetinae gen. sp. [1] came out at 2; in the assay with Cricetinae gen. sp. [3], 19; in the assay on Cricetinae gen. sp. [2], 0; in the assay with Cricetinae gen. sp. [4] it was 64.
As for `[O-][n+]1c2ccc(Cl)cc2[n+]([O-])c2ccc(O)cc21`, the SF in the assay on Cricetinae gen. sp. [1] and in the assay on Cricetinae gen. sp. [2] was 100 throughout.
With `COc1ccc2c(c1)[n+]([O-])c1ccc(N)cc1[n+]2[O-]`, the SF in the assay on Cricetinae gen. sp. [1] was 87; with Cricetinae gen. sp. [2] it was 23.
In the case of `Nc1ccc2c(c1)[n+]([O-])c1ccc(Cl)cc1[n+]2[O-]`, the SF is 0 in the assay with Cricetinae gen. sp. [1], 3 with Cricetinae gen. sp. [3], 0 with Cricetinae gen. sp. [2] and 26 in the assay with Cricetinae gen. sp. [4].
In the case of `Nc1ccc2nc3cc(C4OCCO4)ccc3nc2c1`, the SF in the assay with Cricetinae gen. sp. [1] and with Cricetinae gen. sp. [2] was 100 each time.
In the case of `Cc1ccc2nc3cc(O)ccc3nc2c1`, the SF with Cricetinae gen. sp. [1] and in the assay on Cricetinae gen. sp. [2] was 100 in each case.
For the compound `[O-][n+]1c2ccccc2[n+]([O-])c2cc(O)ccc21`, the figures for the SF in the assay with Cricetinae gen. sp. [1] and with Cricetinae gen. sp. [2] were 100 and 73, respectively.
For the compound `Cc1ccc2c(c1)[n+]([O-])c1ccc(N)cc1[n+]2[O-]`, the SF in the assay with Cricetinae gen. sp. [1] is 61; in the assay with Cricetinae gen. sp. [2], 11.
`[O-][n+]1c2ccc(C3OCCO3)cc2[n+]([O-])c2ccc(O)cc21`: the SF stood at 100 in the assay with Cricetinae gen. sp. [1], 100 in the assay on Cricetinae gen. sp. [5], 100 in the assay with Cricetinae gen. sp. [2] and 5 in the assay with Cricetinae gen. sp. [6].
Take `COc1ccc2c(c1)[n+]([O-])c1ccc(O)cc1[n+]2[O-]`: the SF in the assay with Cricetinae gen. sp. [1] is given as 100; in the assay on Cricetinae gen. sp. [2], 87.
On to `Cc1ccc2c(c1)[n+]([O-])c1ccc(O)cc1[n+]2[O-]`, for which the SF with Cricetinae gen. sp. [1] came to 93; in the assay on Cricetinae gen. sp. [2], 100.
`Oc1ccc2nc3cc(Br)ccc3nc2c1`: the SF in the assay on Cricetinae gen. sp. [1] and in the assay with Cricetinae gen. sp. [2] was 100 each time.
For `O=Cc1ccc2nc3cc(O)ccc3nc2c1`, the SF is 98 in the assay on Cricetinae gen. sp. [1] and 100 in the assay on Cricetinae gen. sp. [2].
With `Nc1ccc2c(c1)[n+]([O-])c1ccc([N+](=O)[O-])cc1[n+]2[O-]`, the SF in the assay on Cricetinae gen. sp. [1] is recorded as 1; in the assay on Cricetinae gen. sp. [3] it was 65; in the assay with Cricetinae gen. sp. [2], 2; in the assay with Cricetinae gen. sp. [4], 58.
Take `Cc1ccc2nc3cc(N)ccc3nc2c1`: the SF in the assay on Cricetinae gen. sp. [1] is given as 98; in the assay with Cricetinae gen. sp. [2], 100.
As to `Nc1ccc2c(c1)[n+]([O-])c1ccc(C3OCCO3)cc1[n+]2[O-]`, the SF in the assay on Cricetinae gen. sp. [1] is 14; with Cricetinae gen. sp. [5], 100; with Cricetinae gen. sp. [3], 1; in the assay on Cricetinae gen. sp. [2], 0; in the assay on Cricetinae gen. sp. [6], 36; in the assay on Cricetinae gen. sp. [4], 86.
Take `Oc1ccc2nc3cc(Cl)ccc3nc2c1`: the SF in the assay on Cricetinae gen. sp. [1] and in the assay with Cricetinae gen. sp. [2] was 100 in each case.
